Results from the RNAGym collection of RNA variant scans (doi:10.1126/science.aae0568).
Fewer inactive variants are shown than the library holds.

B1: tRNA (parent)
chain: GUUCCGUUGGCGUAAUGGUAACGCGUCUCCCUCCUAAGGAGAAGACUGCGGGUUCGAGUCCCGUACGGAACG

Variants of: B1
Assay: yeast fitness relative to wild type (ratio to wild type); higher = fitter; tRNA-Arg(CCU), competitive growth, 37 C, YPD
How it was run: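 Gene amplicons from the start population and from each of six end populations were read by 100-nucleotide paired-end sequencing. Those end populations came from pooled Saccharomyces cerevisiae strains carrying tRNA-Arg(CCU) gene variants at the native locus, competed in YPD at 37°C for 24 hours. Fitness relative to wild type was worked out from changes in genotype frequencies. Genotypes needed ≥ 100 starting reads, and estimates < 0.5 were set to 0.5.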

Variant | yeast fitness
GUUCCGUUGGCGUAAUGGUAACGCAUCUCCCUCCUAAGGAGAAGGCUGCGGAUACGAGUCCCGUACGGAACG [G25A A45G G52A U54A] | ≤ 0.5
GUUCCGUUGGCGUAAUGGUAACGCAUUUCCCUCGUAAGGAGAAGACUGCGGGUUCGAGUCCCGUACGGAACG [G25A C27U C34G] | 0.748
GUUCCGUUGGCGUAAUGGUAACGCAUGUCCCUCCUAAGGAGAAGACUGCGGGUUCGAGUACCGUACGGAACG [G25A C27G C60A] | ≤ 0.5
GUUCCGUUGGCGUAAUGGUAACGCAUUUCCCUCCUAAGGAGAAGACUGCGGGUUCGAGUCCCGUACGGCACG [G25A C27U A69C] | 0.73
GUUCCGUUGGCGUAAUGGUAACGCAUCUCCCUCCUAAGGUGAAGACUGCGGGUUCGAGUCCCGUACGGAACG [G25A A40U] | 0.924
GUUCCGUUGGCGUAAUGGUAACGCAUGUCCCUCCUAAGGAGAAGUCUGCGGGUUAGAGUCCCGUACGGAACG [G25A C27G A45U C55A] | ≤ 0.5
GUUCCGUUGGCGUAAUGGUAACGCAUCUCCCUCCUAAGGAGAAGUCUGCGGGUUCGUGUCCCGUACGGAACG [G25A A45U A57U] | ≤ 0.5
GUUCCGUUGGCGUAAUGGUAACGCAUCUCCCUCCUAAGGAGCAGACUGCGGGUUCGAGUCCCGUACGGAACG [G25A A42C] | 0.868
GUUCCGUUGGCGUAAUGGUAACGCAUCUACCUCCUAAGGAGGAGACUGCGGGUUCGAGUCCCGUACGGAACG [G25A C29A A42G] | ≤ 0.5
GUUCCGUUGGCGUAAUGGUAACGCAUCUCCCUCCUAAGGAGUAGACUGCGGGUUCGAGUCCCGUCCUGAACG [G25A A42U A65C G67U] | ≤ 0.5
GUUCCGUUGGCGUAAUGGUAACGCAUCUCCCUCCUAAGGAGAAGUCUGCGGGUCCGACUCCCGUACGGAACG [G25A A45U U54C G58C] | 0.596
GUUCCGUUGGCGUAAUGGUAACGCAUCUACCUCCUAAGGAGAAGACUGCGGGUUAGAGUCCCGUACGGAACG [G25A C29A C55A] | 0.625
GUUCCGUUGGCGUAAUGGUAACGCAUCUCCCUCCUAAGGAGAAGGUUGCGGGUUCGAGUCCCGUACGGAACG [G25A A45G C46U] | 0.731
GUUCCGUUGGCGUAAUGGUAACGCAUCUCCCUCCUAAGGAGACGACUGCGGGUUCGAGUCCCCUACAGAACG [G25A A43C G63C G67A] | ≤ 0.5
GUUCCGUUGGCGUAAUGGUAACGCAUCUCCCUCCUAAGGAGAAGACUGCGGGUUCGAGUCCCGUACGGUACG [G25A A69U] | 1.04
GUUCCGUUGGCGUAAUGGUAACGCAUCUCCCUCCUAAGGAGAAGACUGCGGGUUCGAGUCCCGUACGGAGCG [G25A A70G] | 1.04
GUUCCGUUGGCGUAAUGGUAACGCAUCUCCCUCCUAAGGAGAAGACUGCGGGUUCGAGUCCCGUACGGAUCG [G25A A70U] | 1.01
GUUCCGUUGGCGUAAUGGUAACGCAUUUCCCUCCUAAGGAGAAGACUGCGGGUUCGAGUCCCGUACGGAACG [G25A C27U] | 0.901
GUUCCGUUGGCGUAAUGGUAACGCAUCUGCCUCCUAAGGAGAAGACUGCGGGUGCGAGUCGCGUACGGAACG [G25A C29G U54G C61G] | ≤ 0.5

Variant | yeast fitness
GUUCCGUUGGCGUAAUGGUAACGCAUCUACCUCCUAAAGAGAAGACUGCGGGUUCGAGUCCCGUACGGAACG [G25A C29A G38A] | ≤ 0.5
GUUCCGUUGGCGUAAUGGUAACGCAUCUCCCUCCUAAGGAGAAGACUGCGGGUUCGAGUCCCGUCCGGAACG [G25A A65C] | 1.01
GUUCCGUUGGCGUAAUGGUAACGCAUCUCCCUCCUAAGGAGAAGACUGCGGGUUCGAGUCCCGUGCGGAACG [G25A A65G] | 0.956
GUUCCGUUGGCGUAAUGGUAACGCAUCUCCCUCCUAAGGAGAAGACUGCGGGUUCGAGUCCCGUUCGCAACG [G25A A65U G68C] | 0.657
GUUCCGUUGGCGUAAUGGUAACGCAUCUCCCUCCUAAGGAGAGGUUUGCGGGUUCGAGUCCCGUACGGAACG [G25A A43G A45U C46U] | ≤ 0.5
GUUCCGUUGGCGUAAUGGUAACGCAUCUCCCUCCUAAGGAGACGACUGCGGGUUCGAGUCCCGUACGGACCG [G25A A43C A70C] | 0.824
GUUCCGUUGGCGUAAUGGUAACGCAUCUGCCUCCUAAGGAGAAGACUGCGGGUUCGAGUCCCGUACGGAACG [G25A C29G] | 0.721
GUUCCGUUGGCGUAAUGGUAACGCAUCUCCCUCCUAAGGAGAAGACUGCGGGUUCGUGUCCCGUACGGAACG [G25A A57U] | 0.772
GUUCCGUUGGCGUAAUGGUAACGCAUCUCCCUCCUAAGGAGAAGACUGCGGGUUCGCGUCCCGUACGGAACG [G25A A57C] | 0.697
GUUCCGUUGGCGUAAUGGUAACGCAUCUCCCUCCUAAGGAGAAGACUGCGGGUUCGGGUCCCGUACGGAACG [G25A A57G] | 1.08
GUUCCGUUGGCGUAAUGGUAACGCAUCUCCCUCCUAAGGAGAAGUCUGCGGGUUCGAGUCCCGUACGGAACG [G25A A45U] | 0.803
GUUCCGUUGGCGUAAUGGUAACGCAUCUCCCUCCUAAGGUGAAGGCUGCGGGUUCGAGUACCGUACGGAACG [G25A A40U A45G C60A] | ≤ 0.5
GUUCCGUUGGCGUAAUGGUAACGCAUCUCCCUCCUAAGGUGAAGACUGCGGGUCCGAGUCCCGUACGGAACG [G25A A40U U54C] | 0.565
GUUCCGUUGGCGUAAUGGUAACGCAUCUGCCUCCUAAGGAGACGACUGCGGGUUCGAGUCACGUACGGUACG [G25A C29G A43C C61A A69U] | ≤ 0.5
GUUCCGUUGGCGUAAUGGUAACGCAUCUCCCUCCUAAGGAGACGACUGCGGGUUCGAGUACCGUACGGAACG [G25A A43C C60A] | 0.544
GUUCCGUUGGCGUAAUGGUAACGCAUCUCCCUCCUAAGGAGAAGCCUGCGGGCUUCAGUCACGUAUGGAACG [G25A A45C U53C C55U G56C C61A C66U] | 0.564
GUUCCGUUGGCGUAAUGGUAACGCAUCUCCCUCCUAAGGAGAAGCCUGCGGGUUCGAGUCCCGUAUCGAACG [G25A A45C C66U G67C] | 0.608
GUUCCGUUGGCGUAAUGGUAACGCAUCUCCCUCCUAAGGAGAAGUCUGCGGGUUCGAGUCCAGUACGGAACG [G25A A45U C62A] | 0.54
GUUCCGUUGGCGUAAUGGUAACGCAUCUCCCUCCUAAGGAGAGGACUCCGGGUUCGAGUCCCGUACGGAACG [G25A A43G G48C] | 0.573
